The record followed here is ChEMBL document CHEMBL1139751, “Discovery of small molecule inhibitors of integrin alphavbeta3 through structure-based virtual screening” (Bioorg Med Chem Lett, 2006).

Active and inactive are the calls of the source. The calls are words filed in the database; no cut-off is given here.

Usually IC50 stands for the midpoint of a concentration-inhibition curve. Higher therefore signals weaker potency. As a reminder, the inhibition is the drop in the measured response relative to a control, in per cent. High values mean a strong effect, low ones a weak effect.

Test [1] has as its target Integrin alpha-V/beta-3 (Homo sapiens, UniProt P05106+P06756). Description: Inhibition of integrin alphavbeta3 mediated cell adhesion of human M21 cells to vitronectin. The class given is cell-based. The procedure, abridged: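 Non-tissue-culture plastic 96-well plates were coated overnight with 2 µg/ml vitronectin. M21 cells were seeded with or without graded compound concentrations and allowed to adhere for 1 h at 37 °C. Adherent cells were fixed and stained, and the plates were read at 570 nm. Inhibition was calculated with compound-free wells as 100% adhesion.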

The test system of test [2] is M21. Description: Inhibition of human M21 cell migration assessed by measuring migration distance after 8 hrs at 30 uM by scrape motility assay. The class given is functional. The procedure, abridged: (§1)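 Scrape motility assay with M21 melanoma cells on vitronectin-coated plates, treated with compound at 7.5, 15.0 or 30.0 µM. Migration distance was measured by phase-contrast microscopy at 8 h or 16 h. Percent inhibition was taken against untreated cells. Means ± SD of nine determinations from three independent experiments.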

The subject of test [3] is M21. Briefly: Inhibition of human M21 cell migration after 8 hrs at 30 uM by scrape motility assay. The class given is functional. Particulars: M21, 8 h. The procedure, abridged:
as §1

Test [4] relates to M21. Briefly: Inhibition of human M21 cell migration assessed by measuring migration distance after 8 hrs at 15 uM by scrape motility assay. The class given is functional. The method, boiled down:
as §1

The subject of test [5] is M21. Briefly: Inhibition of human M21 cell migration assessed by measuring migration distance after 16 hrs at 7.5 uM by scrape motility assay. It is filed as functional. The method, boiled down:
as §1

Test [6] has as its system M21. Description: Inhibition of human M21 cell migration at 15 uM after 16 hrs by scrape motility assay. The class given is functional. Particulars: M21, 16 h. The method, boiled down: as §1
Test [7] deals with M21. Briefly: Inhibition of human M21 cell migration at 30 uM after 16 hrs by scrape motility assay. It is filed as functional. Particulars: M21, 16 h. The method, boiled down:
as §1

The subject of test [8] is M21. Briefly: Inhibition of human M21 cell migration at 7.5 uM after 16 hrs by scrape motility assay. The class given is functional. Particulars: M21, 16 h. The procedure, abridged:
as §1

The subject of test [9] is M21. Description: Inhibition of human M21 cell migration after 8 hrs at 7.5 uM by scrape motility assay. It is filed as functional. Particulars: M21, 8 h. The method, boiled down:
as §1

The test system of test [10] is M21. Description: Inhibition of human M21 cell migration assessed by measuring migration distance after 8 hrs at 7.5 uM by scrape motility assay. It is filed as functional. The procedure, abridged:
as §1

Test [11] has as its system HUVEC. Description: Inhibition of bFGF-induced capillary-like structure formation in HUVECs at 30 uM after 6 hrs. Particulars: Homo sapiens. The class given is functional, cell-based. The procedure, abridged: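 HUVECs in ECM gel stimulated with 100 ng/ml bFGF, with or without compound, for 6 h. PBS served as the unstimulated control. Capillary-like structures were viewed by phase-contrast microscopy.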

For test [12], the system named is M21. Briefly: Inhibition of human M21 cell migration after 8 hrs at 15 uM by scrape motility assay. Particulars: M21, 8 h. The class given is functional. The procedure, abridged:
as §1

Test [13] relates to M21. Briefly: Inhibition of human M21 cell migration assessed by measuring migration distance after 16 hrs at 15 uM by scrape motility assay. The class given is functional. The procedure, abridged:
as §1

Test [14] deals with M21. Description: Inhibition of human M21 cell migration assessed by measuring migration distance after 16 hrs at 30 uM by scrape motility assay. It is filed as functional. The method, boiled down:
as §1

Chain of Integrin alpha-V/beta-3 (P05106 27-788 limits assumed): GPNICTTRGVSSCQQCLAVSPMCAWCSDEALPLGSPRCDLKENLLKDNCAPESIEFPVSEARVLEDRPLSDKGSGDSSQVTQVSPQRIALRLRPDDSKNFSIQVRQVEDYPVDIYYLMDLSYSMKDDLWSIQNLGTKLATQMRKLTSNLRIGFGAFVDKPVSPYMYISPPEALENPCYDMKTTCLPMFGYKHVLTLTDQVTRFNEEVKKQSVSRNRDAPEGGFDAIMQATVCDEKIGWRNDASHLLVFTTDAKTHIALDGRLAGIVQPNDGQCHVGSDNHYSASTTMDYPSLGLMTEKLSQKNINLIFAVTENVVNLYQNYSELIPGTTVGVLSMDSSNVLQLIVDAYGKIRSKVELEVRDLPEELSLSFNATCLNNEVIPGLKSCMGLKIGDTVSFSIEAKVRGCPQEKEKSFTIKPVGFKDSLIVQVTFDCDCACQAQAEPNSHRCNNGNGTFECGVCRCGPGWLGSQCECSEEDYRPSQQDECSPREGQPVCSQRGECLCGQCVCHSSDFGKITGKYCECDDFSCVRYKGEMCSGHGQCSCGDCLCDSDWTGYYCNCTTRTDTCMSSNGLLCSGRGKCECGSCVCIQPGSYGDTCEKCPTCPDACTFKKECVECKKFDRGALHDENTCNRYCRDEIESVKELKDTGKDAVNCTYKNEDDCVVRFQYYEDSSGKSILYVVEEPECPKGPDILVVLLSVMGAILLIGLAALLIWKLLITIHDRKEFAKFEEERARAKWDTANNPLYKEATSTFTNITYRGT
Chain of Integrin alpha-V/beta-3 (P06756 31-889 limits assumed): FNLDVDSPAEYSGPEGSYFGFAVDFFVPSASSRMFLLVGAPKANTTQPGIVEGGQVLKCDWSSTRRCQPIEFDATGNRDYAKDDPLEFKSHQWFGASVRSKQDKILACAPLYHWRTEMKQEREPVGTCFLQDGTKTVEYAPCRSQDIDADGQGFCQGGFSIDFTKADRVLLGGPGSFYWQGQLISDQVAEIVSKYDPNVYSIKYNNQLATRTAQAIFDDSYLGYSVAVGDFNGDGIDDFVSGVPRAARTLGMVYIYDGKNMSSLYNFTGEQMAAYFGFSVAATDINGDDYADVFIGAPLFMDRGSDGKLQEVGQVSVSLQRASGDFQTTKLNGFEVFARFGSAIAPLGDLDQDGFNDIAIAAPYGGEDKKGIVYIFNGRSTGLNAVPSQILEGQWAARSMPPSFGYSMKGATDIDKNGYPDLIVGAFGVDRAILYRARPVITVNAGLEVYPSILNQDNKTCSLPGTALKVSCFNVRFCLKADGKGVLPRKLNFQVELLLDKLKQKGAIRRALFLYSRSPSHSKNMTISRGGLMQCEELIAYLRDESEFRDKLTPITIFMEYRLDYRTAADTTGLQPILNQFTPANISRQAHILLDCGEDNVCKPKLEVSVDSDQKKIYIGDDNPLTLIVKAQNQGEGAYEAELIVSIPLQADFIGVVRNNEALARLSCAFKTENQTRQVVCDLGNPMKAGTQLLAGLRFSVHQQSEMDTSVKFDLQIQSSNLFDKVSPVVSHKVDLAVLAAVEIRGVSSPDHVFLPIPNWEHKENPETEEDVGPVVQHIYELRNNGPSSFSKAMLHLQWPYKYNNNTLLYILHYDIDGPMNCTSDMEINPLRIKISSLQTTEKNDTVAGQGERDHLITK
Chain of Integrin alpha-V/beta-3 (P06756 891-1048 limits assumed): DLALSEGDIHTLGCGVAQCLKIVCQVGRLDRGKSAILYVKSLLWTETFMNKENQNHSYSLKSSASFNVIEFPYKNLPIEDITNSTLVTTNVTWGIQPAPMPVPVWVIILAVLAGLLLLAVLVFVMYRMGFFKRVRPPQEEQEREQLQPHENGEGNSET

On to `N=C(N)NC(=N)Nc1ccc(Cl)cc1Cl`, for which the IC50 in [1] came out at 66.9 µM.

Regarding `N=C(N)NC(=N)Nc1cccc(Cl)c1`, half-maximal inhibition in test [1] (IC50) was put at 191 µM.

In test [1], `N=C(N)NC(=N)Nc1cccc(Cl)c1Cl` showed an IC50 of 87.3 µM.

In test [1], `COc1cc(NS(=O)(=O)c2ccc(NC(=O)COc3ccc(Cl)cc3Cl)cc2)nc(OC)n1` showed an IC50 of 137 µM.

The compound `CCOc1cc(/C=c2\sc3nc4c(C)cccc4n3c2=O)cc(Br)c1OCC(=O)O` had an IC50 in [1] of 132 µM.

Consider `NC(N)=NC(N)=Nc1cc(Cl)ccc1Cl`, for which, in test [1], the IC50 was 100 µM.

In turn, `O=C(Nc1ccccc1C(=O)O)c1ccc(N2C(=O)c3ccc(Oc4ccc([N+](=O)[O-])cc4)cc3C2=O)cc1` displayed an IC50 in test [1] of 180 µM.

As for `CSc1cccc(NC(=N)NC(=N)N)c1`, in test [1], the IC50 is above 200 µM.

`CCOc1ccccc1N=C(N)N=C(N)N`: the IC50 in test [1] is above 200 µM.

`N=C(N)NC(=N)Nc1ccc(SC(F)(F)F)cc1` had an IC50 in test [1] of 101 µM.

`NC(N)=NC(N)=Nc1ccc(SC(F)F)cc1`: it took 178 µM to reach half-maximal inhibition in test [1] (IC50).

For `N=C(N)NC(=N)Nc1ccccc1` [PHENYL BIGUANIDE], the IC50 in test [1] was above 200 µM.

Regarding `Cn1cnnc1SCC(=O)Nc1ccc(-c2nc3ccc(NC(=O)CSc4nncn4C)cc3o2)c(O)c1`, it took 162 µM to reach half-maximal inhibition in test [1] (IC50).

Take `N=C(N)N=C(N)Nc1cc(Cl)cc(Cl)c1`: the IC50 in [1] came to 33.5 µM.

Compound `N=C(N)NC(=N)Nc1cc(C(F)(F)F)cc(C(F)(F)F)c1` yielded an IC50 in test [1] of 39.5 µM.

Take `N=C(N)NC(=N)Nc1ccccc1Cl`: in test [1], the IC50 is above 200 µM.

In the case of `N=C(N)NC(=N)Nc1ccc(Cl)cc1` [4-CHLOROPHENYLBIGUANIDE], half-maximal inhibition in test [1] (IC50) required 149 µM.

Compound `Cc1ccc(Cl)cc1N=C(N)N=C(N)N` gave an IC50 in test [1] above 200 µM.

`CCOC(=O)c1cccc(N=C(N)N=C(N)N)c1` had an IC50 in [1] above 200 µM.

`N=C(N)NC(=N)Nc1ccc(F)c(Cl)c1` came in with an IC50 in test [1] of 97.3 µM.

With `N=C(N)NC(=N)Nc1cc(C(F)(F)F)ccc1Cl`, the IC50 in test [1] is 127 µM.

For `N=C(N)NC(=N)Nc1ccc(Cl)c(Cl)c1`, the Activity in test [2] was found to be 1.1 um; in test [4], 8.3 um; in test [5], 72.2 um; in test [10], 27.8 um; in test [13], 38.9 um; in [14] it was 16.7 um. Moreover, the inhibition at 30 µM is 96.4% in test [3] and 86% in test [7]. In addition, the inhibition at 15 µM in test [6] turned out to be 67.4%; in [12], 73.1%. Also, the IC50 in test [1] was found to be 38.5 µM. Further, the figures for the inhibition at 7.5 µM in test [8] and in [9] were 39.5% and 9.1%, respectively. In addition, the result in test [11] was Active.

As for `COc1cc(/C=C2\C(=O)N(c3ccc(C(=O)O)cc3)N=C2C)ccc1OC(=O)c1ccccc1`, the IC50 in test [1] stood at 143 µM.

`COc1cc(NS(=O)(=O)c2ccc(N/C=C3\C(=O)N(c4ccc(I)cc4)N=C3C)cc2)nc(OC)n1` displayed an IC50 in test [1] of 53.5 µM.

Consider `CSc1ccccc1N=C(N)N=C(N)N`, for which the IC50 in test [1] is above 200 µM.
